The text below walks through data of ChEMBL document CHEMBL4145675, “2-Phenylquinoline S. aureus NorA Efflux Pump Inhibitors: Evaluation of the Importance of Methoxy Group Introduction” (J Med Chem, 2018).

Structures are written as SMILES. Values after ≈ are worked out from the molar mass of the structure shown. Active and inactive are the calls of the source. No cut-off for these calls is given here.

For data set [1], the system named is Staphylococcus aureus. The data set is described as follows: Antimicrobial activity against NorA deficient Staphylococcus aureus SA-K1902 by microdilution method. Type of data set: organism-based. The conditions noted are these: in vivo. In a few lines:
(§1)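 CLSI broth microdilution MIC of the compound alone. Strains: SA-K1902 (norA deleted), SA-K2378 (SA-K1902 carrying norA plus its promoter on multicopy plasmid pCU1), SA-1199B (norA overexpressing, GrlA A116E).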

Data set [2] deals with Staphylococcus aureus. Nature of the data set: Antimicrobial activity against Staphylococcus aureus SA-1199B expressing wild type norA and co-expressing GrlA A116E mutant by microdilution method. Type of data set: organism-based. The conditions noted are these: in vivo. Summed up: as §1
Data set [3] deals with Staphylococcus aureus. The data set is described as follows: Induction of membrane depolarization in Staphylococcus aureus SA-1199B expressing wild type norA at 1 ug/ml incubated for 30 mikns by DiOC2(3) fluorescent probe based cytofluorimetry. The conditions noted are these: in the assay text read “overexpressing norA” for “expressing wild type norA”. The format is organism-based. Summed up: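 SA-1199B was grown in MHB at 37 °C to OD600 0.6, washed, and diluted to 1×10^6 CFU/mL in filtered PBS. DiOC2(3) was added at 30 µM final, and compound at 1, 5 or 10 µg/mL for 30 min. CCCP 5 µM final served as positive control. Flow cytometry with 488 nm excitation gave a red/green ratio normalized to the DiOC2(3) blank, expressed as % depolarized versus drug-free control.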

Data set [4] deals with Cytochrome P450 3A4 (Homo sapiens, UniProt P08684). The data set is described as follows: Inhibition of human recombinant CYP3A4 at 1 uM using beetle D-luciferin as substrate by CYP450-Glo assay. The format is ADME. The conditions noted are these: recombinant enzyme. Summed up:
(§2)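 Luminescent P450-Glo assay in which recombinant human CYP3A4 or CYP2D6 converts a beetle D-luciferin derivative to D-luciferin. Compound was tested at 1 and 10 µM.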

Data set [5] concerns Staphylococcus aureus. The data set is described as follows: Synergistic potentiation of ciprofloxacin-induced antimicrobial activity against norA deleted Staphylococcus aureus SA-K1902 at 0.78 to 100 ug/ml by microdilution method based Checkerboard assay. The format is functional, organism-based.
Data set [6] deals with Quinolone resistance protein NorA (Staphylococcus aureus, UniProt P0A0J7, A116E). The data set is described as follows: Inhibition of NorA in Staphylococcus aureus SA-1199B expressing GrlA A116E mutant assessed as reduction in EtBr efflux incubated for 5 mins by fluorescence based assay. In a few lines:
(§3)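 Cells were grown overnight in cation-supplemented Mueller-Hinton broth at 35 °C and subcultured to OD600 0.7–0.8. They were loaded at OD600 0.8 with 25 µM EtBr plus 100 µM CCCP (final) for 20 min at room temperature. Cells were then resuspended in fresh broth with or without compound, 50 µM for the single-point screen or a concentration series for IC50. Fluorescence (ex 485/em 645 nm) was read for 5 min. Inhibition was calculated from the fluorescence decrease versus untreated cells. Biological triplicate, each run twice.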

Data set [7] addresses T1, Quinolone resistance protein NorA (Staphylococcus aureus) (UniProt P0A0J7).
T1 sequence (whole entry): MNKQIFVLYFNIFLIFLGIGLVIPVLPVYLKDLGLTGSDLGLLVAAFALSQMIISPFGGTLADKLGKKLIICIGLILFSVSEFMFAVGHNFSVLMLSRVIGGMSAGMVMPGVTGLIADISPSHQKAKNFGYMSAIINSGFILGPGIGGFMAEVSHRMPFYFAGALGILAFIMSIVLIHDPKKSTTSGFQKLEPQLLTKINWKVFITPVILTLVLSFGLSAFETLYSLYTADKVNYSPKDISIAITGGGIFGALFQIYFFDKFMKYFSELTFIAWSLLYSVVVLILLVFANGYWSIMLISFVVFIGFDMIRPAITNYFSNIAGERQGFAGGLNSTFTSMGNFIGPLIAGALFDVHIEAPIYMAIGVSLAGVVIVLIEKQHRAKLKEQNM
Nature of the data set: Inhibition of NorA in Staphylococcus aureus SA-1199B expressing GrlA A116E mutant assessed as reduction in EtBr efflux at 50 uM incubated for 5 mins by fluorescence based assay. Summed up:
as §3

The subject of data set [8] is Staphylococcus aureus. Nature of the data set: Synergistic potentiation of ciprofloxacin-induced antimicrobial activity against Staphylococcus aureus SA-1199 at 0.78 to 100 ug/ml by microdilution method based Checkerboard assay. Type of data set: functional, organism-based.
Data set [9] can be described thus: Selectivity index, ratio of CC50 for human HepG2 cells to inhibition of NorA in Staphylococcus aureus SA-1199B expressing GrlA A116E mutant assessed as minimal potentiating drug concentration causing 8 fold reduction in ciprofloxacin MIC by microdilution method based Checkerboard assay. Type of data set: toxicity. The conditions noted are these: read-out: Selectivity Index. In a few lines: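 CC50 cells (HepG2 for […], THP-1 for […]) were grown to confluence in RPMI 1640 with 10% FCS, penicillin and streptomycin. They were exposed 24 h at 37 °C to 0–250 µg/mL. Viability was read by ATP bioluminescence, triplicate. CC50 is the concentration reducing cell number 50% versus untreated.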

The subject of data set [10] is Staphylococcus aureus. The data set is described as follows: Synergistic potentiation of EtBr-induced antimicrobial activity against mepA deficient Staphylococcus aureus SA-K2885 at 0.78 to 100 ug/ml by microdilution method based Checkerboard assay. The format is organism-based. The conditions noted are these: in vivo. In a few lines:
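Checkerboard combination of EtBr with compound, using broth microdilution MICs. SA-K2886 (norA-deleted, pALC2073-mepA) and SA-K2885 (norA-deleted, empty pALC2073) were run with 0.05 µg/mL tetracycline in all experiments to induce the xyl/tetO promoter.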

Data set [11] has as its target T1, Quinolone resistance protein NorA (Staphylococcus aureus). Nature of the data set: Inhibition of NorA in Staphylococcus aureus SA-1199B expressing GrlA A116E mutant assessed as synergistic potentiation of ciprofloxacin-induced antimicrobial activity by measuring reduction in ciprofloxacin MIC at 0.78 ug/ml by microdilution method based Checkerboard assay.
Data set [12] is described as follows: Cytotoxicity in human THP1 cells assessed as reduction in cell viability incubated for 24 hrs by ATP bioluminescence assay. The format is cell-based, THP-1. Summed up: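 Cells were grown to confluence overnight in RPMI 1640 with 10% heat-inactivated fetal calf serum, penicillin and streptomycin. Monolayers were exposed for 24 h at 37 °C to scalar concentrations (0-250 µg/mL). Viability was read by ATP bioluminescence, each concentration in triplicate. CC50 is the concentration reducing cell number by 50% versus untreated controls.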

Data set [13] deals with T1, Quinolone resistance protein NorA (Staphylococcus aureus). The data set is described as follows: Inhibition of NorA in Staphylococcus aureus SA-1199B expressing GrlA A116E mutant assessed as minimal potentiating drug concentration causing 8 fold reduction in ciprofloxacin MIC by microdilution method based Checkerboard assay.
Data set [14] has as its target Cytochrome P450 2D6 (Homo sapiens, UniProt P10635). Nature of the data set: Inhibition of human recombinant CYP2D6 at 10 uM using beetle D-luciferin as substrate by CYP450-Glo assay. The format is ADME. The conditions noted are these: recombinant enzyme. Summed up: as §2
The nature of data set [15]: Metabolic stability in mouse liver microsomes assessed as parent compound remaining at 50 uM in presence of NADPH regenerating system incubated for 120 mins by UPLC/MS analysis. The format is ADME, microsome. The conditions noted are these: read-out: Stability. Summed up: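 1 mg/mL mouse liver microsomes in 0.1 M Tris-HCl pH 7.4 with test compound at 50 µM, DMSO up to ~3%. Preincubated 5 min at 37 °C, then started with NADPH regeneration system. Stopped at 120 min with cold methanol and centrifuged. Supernatant analysed by UPLC/MS (ESI, tandem quadrupole).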

Data set [16] deals with Staphylococcus aureus. Nature of the data set: Antimicrobial activity against Staphylococcus aureus SA-1199B expressing wild type norA by microdilution method. Type of data set: organism-based. The conditions noted are these: in vivo. In a few lines:
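Broth microdilution MIC per CLSI guidelines. ATCC 25923 is norA wild-type. SA-1199B overexpresses norA and carries an A116E GrlA substitution.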

Cytochrome P450 2D6, sequence (P10635 whole entry): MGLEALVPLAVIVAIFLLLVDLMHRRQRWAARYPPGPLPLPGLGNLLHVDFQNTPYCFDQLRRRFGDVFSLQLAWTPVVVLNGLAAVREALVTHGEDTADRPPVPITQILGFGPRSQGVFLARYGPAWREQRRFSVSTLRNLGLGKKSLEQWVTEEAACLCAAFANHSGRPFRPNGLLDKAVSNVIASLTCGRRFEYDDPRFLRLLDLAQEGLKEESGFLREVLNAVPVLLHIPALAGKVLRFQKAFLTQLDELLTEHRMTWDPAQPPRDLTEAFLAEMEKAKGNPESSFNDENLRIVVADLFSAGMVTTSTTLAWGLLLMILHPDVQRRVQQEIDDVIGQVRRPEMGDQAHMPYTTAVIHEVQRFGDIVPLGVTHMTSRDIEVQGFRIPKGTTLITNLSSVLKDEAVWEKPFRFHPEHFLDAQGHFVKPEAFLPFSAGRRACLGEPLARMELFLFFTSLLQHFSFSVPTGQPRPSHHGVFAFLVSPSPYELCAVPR
Cytochrome P450 3A4, sequence (P08684 whole entry): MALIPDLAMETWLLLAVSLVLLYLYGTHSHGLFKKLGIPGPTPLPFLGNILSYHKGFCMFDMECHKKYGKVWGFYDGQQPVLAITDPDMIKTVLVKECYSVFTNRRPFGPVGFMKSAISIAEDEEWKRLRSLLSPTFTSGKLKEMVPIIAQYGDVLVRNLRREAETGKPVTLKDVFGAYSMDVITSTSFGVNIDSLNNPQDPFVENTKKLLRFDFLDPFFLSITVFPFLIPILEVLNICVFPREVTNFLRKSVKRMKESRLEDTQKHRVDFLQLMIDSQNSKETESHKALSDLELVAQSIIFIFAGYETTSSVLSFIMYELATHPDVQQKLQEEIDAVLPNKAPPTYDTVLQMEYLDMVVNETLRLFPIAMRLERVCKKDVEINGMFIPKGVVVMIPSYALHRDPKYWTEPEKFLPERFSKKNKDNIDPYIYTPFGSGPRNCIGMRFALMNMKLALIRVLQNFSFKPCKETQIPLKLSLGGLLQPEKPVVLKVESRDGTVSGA

Consider `CCCOc1ccc(-c2cc(OCCN3CCc4cc(OC)c(OC)cc4C3)c3cc(OC)c(OC)cc3n2)cc1`, for which the MIC in [1] was 100 µg/mL (≈ 179 µM); in [2] it was > 179 µM; in [16], > 100 µg/mL. In addition, the Activity is < 20% in [3], “Non-Toxic” in data set [10] and 0.78 µg/mL in data set [13]. The “inhibition (INH)” value in [4] is recorded as “Not Active”; in [14], “Active”. In [5], the result was inactive. Besides, the IC50 in [6] is 1100 nM. In addition, the inhibition in [7] was 94.1%. Also, the inhibition entry in data set [8] is “Active”. Besides, the selectivity ratio in [9] was determined as 95. The fold change (FC) in data set [11] is 8. For the same molecule, in data set [12], the CC50 at 24 h is 37 µg/mL (≈ 66.2 µM). For the same molecule, the remaining at 2 h, 50 µM in data set [15] came to 62%.

In the case of `CCCOc1ccc(-c2cc(OCCN3CCCCC3)c3cc(OC)ccc3n2)cc1`, the MIC in data set [1] is 25 µg/mL (≈ 59.4 µM); in data set [2] it was 238 µM (≈ 100 µg/mL); in data set [16], > 100 µg/mL. Moreover, the Activity in data set [3] was < 10%; in [10], “Non-Toxic”; in data set [13] it was 0.78 µg/mL. The “inhibition (INH)” value in data set [4] is “Not Active”; in [14], “Active”. For the same molecule, the result in data set [5] was inactive. In data set [6], the IC50 is 4200 nM. The inhibition in [7] worked out at 97.6%. The inhibition result in data set [8] was “Active”. Moreover, in data set [9], the selectivity ratio was determined as 50. The fold change (FC) in [11] turned out to be 8. Besides, in [12], the CC50 at 24 h is > 100 µg/mL. The remaining at 2 h, 50 µM in [15] is > 90%.
